Measurements from ChEMBL document CHEMBL3797043 (Bioorg Med Chem Lett, 2016).
Calls of active or inactive are those of the source. No cut-off for these calls is given here.

Experiments:
Mus musculus [1] = test: Analgesic effect in ICR mouse assessed as tail flick latencies at 20 to 40 mg/kg, ip measured 10 to 60 mins post dose by tail flick test; format: functional, organism-based
How it was run: (§1)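 Male ICR mice (18–22 g), blinded observers. Compounds in DMSO stock, diluted in Ringer's solution (final DMSO <10%), given ip in 0.1 mL. Distal 2–3 cm of tail immersed in 52°C ± .5 water; withdrawal latency (s) recorded before dosing and at 10, 20, 30, 45, 60 min after. ≥6 mice per compound per dose; mean ± SEM; two-way ANOVA with Bonferroni test.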

Mus musculus [2] = test: Analgesic effect in ICR mouse assessed as tail flick latencies at 50 mg/kg, ip measured 10 to 60 mins post dose by tail flick test; format: functional, organism-based; how it was run: as §1
Liver carboxylesterase = target: T1, Liver carboxylesterase (Sus scrofa, UniProt Q29550); test: Inhibition of porcine liver esterase using 4-nitrophenyl butyrate substrate assessed as reduction in p-nitrophenol release measured over 5 mins
T1 sequence (Q29550 whole entry): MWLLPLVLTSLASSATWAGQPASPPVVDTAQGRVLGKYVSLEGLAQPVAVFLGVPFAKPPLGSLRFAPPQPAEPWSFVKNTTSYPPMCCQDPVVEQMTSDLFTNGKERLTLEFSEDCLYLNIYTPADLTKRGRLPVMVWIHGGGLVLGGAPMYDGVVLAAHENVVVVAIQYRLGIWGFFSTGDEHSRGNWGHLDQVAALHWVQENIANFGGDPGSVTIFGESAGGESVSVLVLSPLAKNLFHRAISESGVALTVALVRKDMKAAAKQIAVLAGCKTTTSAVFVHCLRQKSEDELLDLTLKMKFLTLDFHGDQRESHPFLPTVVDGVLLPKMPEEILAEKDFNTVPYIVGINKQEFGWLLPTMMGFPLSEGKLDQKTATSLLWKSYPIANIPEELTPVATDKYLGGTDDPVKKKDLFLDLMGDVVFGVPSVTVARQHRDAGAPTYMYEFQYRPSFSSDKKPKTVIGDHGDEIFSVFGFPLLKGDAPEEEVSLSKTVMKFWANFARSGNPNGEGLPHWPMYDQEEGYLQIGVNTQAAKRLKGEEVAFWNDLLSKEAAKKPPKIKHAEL
How it was run: (§2)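 Commercial porcine enzymes (liver esterase, pancreatic elastase) assayed in microplates. The mix held enzyme, 100 uM chromogenic substrate, 0.125 M TrisCl and 0.2 mM EDTA at pH 8.0. Each reaction was started by adding substrate. Release of p-nitrophenol (esterase) or p-nitroaniline (elastase) was followed at 400 nm, with control rates linear over at least 5 min.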

[3] = target: Pancreatic elastase (Sus scrofa) (UniProt P08419+P00772); test: Inhibition of porcine pancreatic elastase at 10 uM using N-Succinyl-ala-ala-ala-p-nitroanilide substrate assessed as reduction in p-nitroaniline release measured over 5 mins; format: protein assay; how it was run: as §2
[4] = target: T2, Fatty-acid amide hydrolase 1 (Homo sapiens) (UniProt O00519); test: Inhibition of MBP-fused human recombinant FAAH with truncated N-terminal transmembrane domain expressed in Escherichia coli T7 assessed as enzyme inactivation rate constant using D-AMC substrate incubated for 2 hrs by fluorescence based assay
T2 sequence (whole entry): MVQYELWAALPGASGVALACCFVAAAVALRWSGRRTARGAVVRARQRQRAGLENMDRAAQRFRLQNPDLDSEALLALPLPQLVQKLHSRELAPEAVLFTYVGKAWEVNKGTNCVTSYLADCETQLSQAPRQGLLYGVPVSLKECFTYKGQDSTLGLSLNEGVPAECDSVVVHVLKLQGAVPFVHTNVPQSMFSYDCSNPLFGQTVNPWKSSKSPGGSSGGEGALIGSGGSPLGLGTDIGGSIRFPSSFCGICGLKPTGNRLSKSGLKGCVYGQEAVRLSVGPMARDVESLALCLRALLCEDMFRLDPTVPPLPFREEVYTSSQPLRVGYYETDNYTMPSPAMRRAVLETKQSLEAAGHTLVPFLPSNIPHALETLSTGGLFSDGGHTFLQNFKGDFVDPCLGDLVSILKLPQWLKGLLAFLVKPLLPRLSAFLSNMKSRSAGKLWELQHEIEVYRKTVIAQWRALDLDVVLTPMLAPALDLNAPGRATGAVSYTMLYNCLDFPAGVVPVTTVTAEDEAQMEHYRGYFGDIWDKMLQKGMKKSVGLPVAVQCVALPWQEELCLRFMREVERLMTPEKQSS
How it was run: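 Human FAAH residues 34–579 as an MBP fusion, expressed in E. coli T7 Express with IPTG induction, then purified by amylose affinity and S100 chromatography. Substrate D-AMC at 5 μM final in 125 mM Tris-Cl, 1 mM EDTA, 0.1% BSA, pH 8.0, 37 °C; ex 351/em 430 nm. Apparent first-order k_i' measured at several inhibitor levels and fitted for k_inact and K_i (D-AMC Km 0.52 μM).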

[5] = target: T2, Fatty-acid amide hydrolase 1 (Homo sapiens); test: Time dependent inhibition of MBP-fused human recombinant FAAH with truncated N-terminal transmembrane domain expressed in Escherichia coli T7 using D-AMC substrate measured over 40 mins by fluorescence based assay; settings: TDE = time-dependent effect
How it was run: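 MBP–FAAH (residues 34–579, E. coli) at 3 μg protein per well, 8 pM active enzyme, with 5 μM D-AMC in Tris-Cl/EDTA/0.1% BSA pH 8.0 at 37 °C; DMSO ≤1%. Reactions started with enzyme; fluorescence read at ex 351/em 430 nm over 40 min. […] Ki from IC50 = Ki(1+[S]/Km)+[Et]/2.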

[6] = target: T3, Fatty-acid amide hydrolase 1 (Homo sapiens, UniProt O00519); test: Inhibition of MBP-fused human recombinant FAAH with truncated N-terminal transmembrane domain expressed in Escherichia coli T7 using D-AMC substrate measured over 40 mins by fluorescence based assay
T3 sequence (O00519 whole entry): T2 sequence (whole entry)

Mus musculus [7] = test: Analgesic effect in ICR mouse assessed as tail flick latencies at 20 to 100 mg/kg, ip measured 10 to 60 mins post dose by tail flick test; format: functional, organism-based; how it was run: as §1

| SMILES | Activity (Mus musculus [2]) | IC50 (Liver carboxylesterase) | inhibition [3] | also measured |
| --- | --- | --- | --- | --- |
| O=C(Nc1cccnn1)N1CCC(c2nc(C3=NOC(c4ccccc4)C3)cs2)CC1 (stereo not given) | Active |  |  | Activity (Mus musculus [1]): inactive |
| O=C(Nc1cnccn1)N1CCC(c2nc(C3=NOC(c4ccccc4)C3)cs2)CC1 (stereo not given) | Active |  |  | Activity (Mus musculus [1]): inactive |
| O=C(Oc1ccc(Cl)cc1)N1CCC(c2nc(C3=NOC(c4ccccc4)C3)cs2)CC1 (stereo not given) |  | 470 nM | inactive |  |
| O=C(Oc1cccnc1)N1CCC(c2nc(C3=NOC(c4ccccc4)C3)cs2)CC1 (stereo not given) | inactive |  |  |  |
| COc1ccc(OC(=O)N2CCC(c3nc(C4=NOC(c5ccccc5)C4)cs3)CC2)cc1 (stereo not given) | inactive |  |  |  |
| O=C(Nc1cccnc1)N1CCC(Cc2cccc(Oc3ccc(C(F)(F)F)cn3)c2)CC1 |  |  |  | K [4]: 0.0033 s⁻¹ |
| O=C(Oc1ccccc1)N1CCC(c2nc(C3=NOC4(CCCc5ccccc54)C3)cs2)CC1 (stereo not given) |  |  |  | inhibition [5]: tde; Ki [6]: 2.73 nM |
| O=C(Nc1ccccc1)N1CCC(c2nc(C3=NOC(c4ccccc4)C3)cs2)CC1 (stereo not given) |  | 5600 nM | inactive |  |
| N#Cc1ccc(OC(=O)N2CCC(c3nc(C4=NOC(c5ccccc5)C4)cs3)CC2)cc1 (stereo not given) | Active |  |  | Activity (Mus musculus [7]): Dose-dependent effect |
| O=C(Nc1nccs1)N1CCC(c2nc(C3=NOC(c4ccccc4)C3)cs2)CC1 (stereo not given) |  | > 10000 nM | inactive |  |
| Cc1ccccc1OC(=O)N1CCC(c2nc(C3=NOC(c4ccccc4)C3)cs2)CC1 (stereo not given) |  | 840 nM | inactive |  |
| O=C(Oc1ccccc1Cl)N1CCC(c2nc(C3=NOC(c4ccccc4)C3)cs2)CC1 (stereo not given) |  | 870 nM | inactive |  |
| O=C(Oc1ccccc1)N1CCC(c2nc(C3=NOC(c4ccccc4)C3)cs2)CC1 (stereo not given) | Active | 2400 nM | inactive | Activity (Mus musculus [1]): inactive |
